# In the RNAGym collection of RNA variant scans (doi:10.1038/s41586-018-0170-7):
# B1: tRNA (parent)
# chain: GUUCCGUUGGCGUAAUGGUAACGCGUCUCCCUCCUAAGGAGAAGACUGCGGGUUCGAGUCCCGUACGGAACG
# Variants of: B1
# Assay: yeast fitness, log relative to wild type (ln ratio); higher = fitter; tRNA-Arg(CCU), competitive growth, 37 C, 1 M NaCl
# Outline: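 Fitness is the natural log of a genotype's generation count divided by that of the wild type. A combinatorial library of tRNA-Arg(CCU) variants sat on a HIS3 centromeric plasmid in BY4742 lacking the chromosomal gene, from two independent transformations. Pools grew 4 generations in SC-HIS at 30 °C, then ~6.5 generations (~26.5 h) in SC-HIS 1M NaCl at 37 °C, with three outputs per input. Generations came from OD-scaled log2 output/input frequency, inverse-variance weighted across replicates, with variants counted by 125 bp paired-end Illumina sequencing.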
row,Variant,yeast fitness (ln)
1,U2G G6A C27U A43C A69G A70G,-0.168
2,U2G G6A C27U A43C A69G A70U,-0.279
3,U2G G6A C27U A43C C46U C66A A69G C71U,-0.283
4,U2G G6A A43C C66A A70U C71U,-0.33
5,U2G G6A A69G A70U C71U,-0.264
6,U2G G6A C27U A43C C66A A70U,-0.176
7,U2G G6A C27U A43C C66A A70G,-0.195
8,U2G G6A C27U C46U C66U A69G A70U,-0.0313
9,U2G G6A C27U C46U C66U A69G A70G,-0.199
10,U2G G6A C46U C66U A70G,-0.0322
11,U2G G6A C46U C66U A70U,-0.000351
12,U2G C27U C66A A70G C71U,-0.201
13,U2G G6A C27U A43C C66U A70U,-0.0534
14,U2G G6A C27U A43C C66U A70G,-0.223
15,U2G G6A A43C C46U A70G C71U,-0.209
16,U2G G6A A43C C46U C66U A70G C71U,-0.149
17,U2G G6A C27U A43C C46U A69G C71U,-0.22
18,U2G G6A C27U A43C C46U C66A A69G A70G C71U,-0.252
19,U2G G6A C27U A43C,-0.0726
20,U2G G6A C27U A43C C66A A69G A70G,-0.368
21,U2G G6A C27U A43C C66A A69G A70U,-0.301

row,Variant,yeast fitness (ln)
1,U2G G6A C66A,-0.111
2,U2G C27U C46U C66U C71U,-0.214
3,U2G G6A C27U A43C C46U A69G A70U C71U,-0.384
4,U2G G6A C46U A69G A70G,-0.115
5,U2G G6A C46U A69G A70U,-0.21
6,U2G G6A A43C C46U C66A A70U,-0.0808
7,U2G G6A A43C C46U C66A A70G,-0.169
8,U2G G6A C27U C66U A69G,-0.193
9,U2G G6A C27U A43C C46U C66A A70U C71U,-0.331
10,U2G G6A C46U A70U,0.00257
11,U2G G6A C46U A70G,-0.0796
12,U2G C46U C66U C71U,-0.115
13,U2G G6A C27U A70G C71U,-0.216
14,U2G G6A A69G A70G C71U,-0.181
15,U2G G6A C46U C66A A69G A70U C71U,-0.382
16,U2G C46U C66U A70G,-0.11
17,U2G C46U C66U A70U,-0.00424
18,U2G G6A C27U C66U A69G A70G,-0.243
19,U2G G6A C27U C66U A69G A70U,-0.0719
20,U2G C46U C66A A70U C71U,-0.0966
21,U2G G6A C27U C46U C66U A70G,-0.364

row,Variant,yeast fitness (ln)
1,U2G G6A C27U C46U C66U A70U,-0.01
2,U2G G6A C46U C66U A70G C71U,-0.35
3,U2G C27U C46U C66U A69G A70U C71U,-0.376
4,U2G G6A C27U C46U C66A A70G,-0.16
5,U2G G6A C27U C46U C66A A70U,-0.134
6,U2G G6A C46U C66U A69G C71U,-0.155
7,U2G G6A C27U C46U C66A A69G A70G C71U,-0.251
8,U2G G6A A43C C66U A69G A70G,-0.257
9,U2G G6A A43C C66U A69G A70U,-0.235
10,U2G G6A A43C C46U A69G A70G C71U,-0.226
11,U2G G6A C27U C46U C66U A70U C71U,-0.158
12,U2G G6A C27U A69G C71U,-0.268
13,U2G C27U C46U C66U A69G A70G C71U,-0.245
14,U2G G6A,-0.00406
15,U2G G6A A69G,-0.135
16,U2G G6A A43C C46U C66A A69G A70G C71U,-0.212
17,U2G C27U C66A,-0.0584
18,U2G C27U C66U,-0.0998
19,U2G G6A C27U C66U,-0.0928
20,U2G G6A C27U C66A,-0.186
21,U2G G6A C27U C66U C71U,-0.238

row,Variant,yeast fitness (ln)
1,U2G C27U C66U A69G A70U,-0.212
2,U2G C27U C66U A69G A70G,-0.288
3,U2G G6A C46U C66U A69G A70G,-0.442
4,U2G G6A C46U C66U A69G A70U,-0.00305
5,U2G C66A A69G A70U,-0.131
6,U2G C66A A69G A70G,-0.148
7,U2G G6A A43C A69G A70G C71U,-0.233
8,U2G G6A C46U A69G,-0.183
9,U2G G6A C27U C46U C66A A70U C71U,-0.167
10,U2G C66U A69G,-0.195
11,U2G G6A A43C C66U A69G A70G C71U,-0.304
12,U2G G6A C27U A43C C46U C71U,-0.134
13,U2G G6A C27U C46U C66U C71U,-0.17
14,U2G C27U C66A C71U,-0.148
15,U2G G6A A43C,-0.0921
16,U2G G6A A43C C66U A70G C71U,-0.186
17,U2G G6A C27U A43C C46U A70G C71U,-0.201
18,U2G G6A C27U A43C C46U C66U A69G A70G C71U,-0.289
19,U2G C46U A70G C71U,-0.284
20,U2G G6A C66A A69G A70G C71U,-0.213
21,U2G G6A C27U A70G,-0.112
